Bioassay records: PubChem BioAssay, several laboratories
Rows were chosen to be rich in hits. Some 5.4% of all compounds tested hit in one or more screens of this group.
PostGolgi yeast: growth inhibition of a yeast mutant, post-Golgi transport screen | 98,000 compounds, 0.9% hits | inhibition, % at 10 µM | post-Golgi transport phenotypic cell assay;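 further: yeast cells grown in 1536-well plates; yeast grown about 18 h at 30C before absorbance read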
HePTP inh: inhibitors of human HePTP phosphatase; P35236; recombinant HePTP phosphatase activity, OD absorbance; inhibition, % at 20 µM; 110,000 compounds, 0.64% hits; AID 521; in the data active means inhibition above about 50%;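 further: plate controls were vehicle for no effect and reference inhibitor for full effect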
Target sequence (P35236 whole entry, looked up): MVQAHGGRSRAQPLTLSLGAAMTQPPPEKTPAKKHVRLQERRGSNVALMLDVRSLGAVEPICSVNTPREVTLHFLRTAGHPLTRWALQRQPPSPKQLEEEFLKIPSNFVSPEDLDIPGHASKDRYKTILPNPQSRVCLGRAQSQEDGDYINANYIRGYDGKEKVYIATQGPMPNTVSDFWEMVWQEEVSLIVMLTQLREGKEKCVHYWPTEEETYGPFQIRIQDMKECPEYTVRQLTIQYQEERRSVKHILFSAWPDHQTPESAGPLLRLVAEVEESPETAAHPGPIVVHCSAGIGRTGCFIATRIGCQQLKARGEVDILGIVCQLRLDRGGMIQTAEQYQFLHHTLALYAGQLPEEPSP
PostGolgi ctrl: yeast control strain growth, post-Golgi counter-screen. AID 738. inhibition, % at 10 µM. efflux-deficient yeast background strain, growth absorbance A615, 16 h. 98,000 compounds, 5% hits
Ecoli WT expand: blocks growth of wild type E. coli BW25113; growth inhibition, % at 100 µM; 98,000 compounds, 0.15% hits; OD600 absorbance;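 active means growth inhibition above about 50% at one test dose, limit read from the data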;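 further: growth measured after 20 h incubation at 37 °C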
Ecoli tolC: growth inhibitors of E. coli BW25113 tolC mutant. AID 573. 65,000 compounds, 2.2% hits. growth inhibition, % at 10 µM (by protocol). OD615;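 active means growth inhibition at or above a cutoff equal to the mean over every tested compound plus 3 SD, cut at about 60% in these data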;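 further: growth measured after 20 h incubation at 37 °C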
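Test system: tolC-deleted E. coli BW25113; medium: LB with kanamycin 50 µg/mL; compound: single-point testing at 10 µM; incubation: 20 h compound exposure of bacteria at 37 °C; signal: OD at 615 nm; evaluation: growth inhibition in percent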
PLAP activator: activators of human placental alkaline phosphatase; purified PLAP enzyme, luminescent substrate read-out; active compounds read high; activation fold at 20 µM; 96,000 compounds, 1.2% hits; AID 696; in the data active means activation fold above about 2
* hit, by the source's call; · = no result given. Unless noted, no stated cut-off is given here; in the data, active means inhibition above about 30%; inactive means the rest.

SMILES	PostGolgi yeast	HePTP inh	PostGolgi ctrl	Ecoli WT expand	Ecoli tolC	PLAP activator
Cc1cc(/C=N/NC(N)=S)c(C)n1-c1cccc(Cl)c1	·	8	·	·	·	·
CN1CCCN(C(=O)Cc2c(Cl)cccc2Cl)c2nc3ccccc3nc21	1	8	43*	-11	70*	1.1
CC1CCCN(Cc2c(O)[nH]c(=S)[nH]c2=O)C1 (stereo not drawn)	·	-2	·	·	·	·
Cc1ccc(C)c(N2CCN(C(=O)C3CCN(c4nc(C)cc(C)n4)CC3)CC2)c1	6	-10	46*	-21	29	1.7
CC(=O)Nc1ccccc1NS(=O)(=O)c1ccc(Cl)cc1	36*	-3	5	3	·	1.4
COc1ccc(Cn2nnnc2C(C(C)C)N2CCc3ccccc32)cc1 (stereo not drawn)	-1	9	28	-4	73*	1.1
CCCn1nc(NC(=O)c2cccs2)c2cc3ccccc3nc21	18	·	11	3	·	1.1
CCOC(=O)Cc1nnc(NC(=O)CSc2ccc(C)cc2)s1	-7	·	12	-5	·	1
O=C(Nc1ccccc1Cl)C1CCN(Cc2cnn(-c3ccccc3)c2-n2cccc2)CC1	10	·	1	-7	·	2*
O=C(Nc1ccc(-c2nc3ccccc3[nH]2)cc1)c1ccccc1	·	8	·	·	·	·
COc1ccc(OC)c(-c2cc(C(=O)Nc3cc(C)on3)no2)c1	3	3	5	1	11	0.9
COc1ccc(Cn2c(SCc3ccc(C)cc3)nc3cc(OC)c(OC)cc3c2=N)cc1Cl	33*	·	68*	-6	·	1.7
Cc1nccc(-c2ccc(-n3cnc4ccccc43)cc2)n1	-10	·	-3	9	·	0.9
Cc1ccc2cc(C(c3nnnn3CC3CCCO3)N3CCc4ccccc4C3)c(=O)[nH]c2c1 (stereo not drawn)	-13	0	42*	12	14	1.5
CC1CCN(C(=O)CSc2ccc(-c3ccc(F)cc3)nn2)CC1	4	0	8	3	4	0.9
Cc1ccc(OS(=O)(=O)c2ccccc2)c(/C=N/N=C2\NC(=O)C(C)S2)c1 (stereo not drawn)	-5	·	41*	-4	·	·
CCCCc1c(C)nn(-c2nnc3c4ccccc4n(CC)c3n2)c1C	4	2	58*	0	75*	1.3
CC(=O)N1CCN(C(=O)COc2ccc(Br)cc2)CC1	-2	3	11	8	-8	1.2
CC(C)(C)C(=O)Cn1c(=N)n(Cc2ccccc2)c2ccccc21	1	5	48*	1	100*	·
O=C1N=C(N2CCOCC2)S/C1=C\c1ccc(O)cc1	·	-1	·	·	·	·
CCSc1nc2c(c(=O)n(C)c(=O)n2C)n1Cc1ccc(Cl)cc1	·	0	·	·	40	·
CC1Cc2ccccc2N1C(=O)CSc1nnc(-c2ccc(S(=O)(=O)N3CCCC3)cc2)o1 (stereo not drawn)	-4	8	5	0	-10	1.6
COc1cc2c(cc1NC(=O)CSc1nnc(Cc3cccs3)n1Cc1ccco1)oc1ccccc12	1	·	33*	-4	·	1.6
COCCCNC(=O)C(=O)NC(C)C	·	-12	·	·	·	·
CCOC(=O)C1CCCN(c2c(NCCCN(CC)c3ccccc3)c(=O)c2=O)C1 (stereo not drawn)	2	5	35*	5	3	1
SMILES	PostGolgi yeast	HePTP inh	PostGolgi ctrl	Ecoli WT expand	Ecoli tolC	PLAP activator
CCC(C)(C)n1nnnc1C(c1cccnc1)N1CCN(c2cccc(C(F)(F)F)c2)CC1 (stereo not drawn)	86*	·	96*	-8	·	1.3
COc1ccc(CC(=O)Nc2ccc(-c3nc4ccccc4o3)c(O)c2)cc1OC	·	89*	·	·	·	·
CCOC(=O)Cc1c(C)nc2c(-c3ccc(Cl)cc3)c[nH]n2c1=O	12	4	-2	21	99*	1
CCOc1ccc(Nc2ncnc3c2cnn3Cc2ccccc2)cc1	9	·	14	-5	·	1.1
COc1ccc(/C=N/NC(=O)c2cc(-c3ccccc3OC)nc3ccccc23)cc1COC(C)=O	0	·	5	-4	·	1
O=C(OCC(=O)N1CCN(C(=O)c2ccco2)CC1)c1cc(-c2cccc(Br)c2)nc2ccccc12	80*	·	72*	-8	·	1.8
COc1ccc(/C=N/Nc2nnc(-c3ncc[nH]3)c3ccccc23)cc1	-2	·	8	-6	·	1.2
CC(C)(C)NC(=O)C1CC(=O)OC1(C)C (stereo not drawn)	-1	4	6	1	-26	0.9
O=S(=O)(NC1CC2CCC1C2)c1ccc2c(c1)OCCO2 (stereo not drawn)	1	8	55*	2	19	0.9
CC(C)NC(=O)c1cc(-c2ccc(Br)cc2)on1	-9	6	9	-2	-13	0.9
CC(C)(C)C(=O)C(Cc1ccccc1Cl)n1cncn1 (stereo not drawn)	99*	·	94*	4	·	1.3
CCCNS(=O)(=O)c1cccc2cccnc12	-2	3	25	7	-9	0.9
Cc1nc(SCC(=O)Nc2cccc(Cl)c2)n[nH]1	-4	3	44*	10	-16	1.7
Cc1ccc(NS(=O)(=O)c2ccc3c(c2)OCCO3)cc1	·	8	·	·	·	·
CCCCC(CC)CNC(=O)c1[nH]c(C)c(C(C)=O)c1C (stereo not drawn)	20	-5	8	5	62*	1
COc1cc2c(cc1NC(=O)CSc1nnc(COc3ccc(Cl)cc3)n1C)oc1ccccc12	2	·	35*	-12	·	1.1
CCOC(=O)C1=C(C)NC2=C(C(=O)CC(C)(C)C2)C1c1ccc(N2CCOCC2)cc1 (stereo not drawn)	·	-7	·	·	·	·
CCCSc1nnc(-c2cnn(-c3ccccc3)c2-n2cccc2)n1C	-5	·	20	8	·	1.1
COc1ccc(NC(=O)COC(=O)c2c3c(nc4ccccc24)CCCC3)cc1Cl	49*	·	79*	-16	·	1.2
N#Cc1nc(-c2cccs2)oc1NCC1CCCO1 (stereo not drawn)	6	14	39*	11	-1	0.9
Cc1ccc(OCC(=O)Nc2ccccc2-c2ccccc2)cc1	-5	-8	46*	16	·	·
COc1ccc(OC)c(-c2cc(C(=O)Nc3c(C)nn(Cc4ccccc4)c3C)no2)c1	9	11	38*	-2	-11	1
CC(C)CCn1c(SCc2ccc(Cl)cc2)nc2c1c(=O)[nH]c(=O)n2C	15	7	19	-17	-1	0.9
